Measurements reported in paper PMC8247328 (British Journal of Clinical Pharmacology, 2020).
Where a SMILES comes first, the peptide text is derived from it. [ ]: non-standard residue; d: D form.

Key:
[1] = test system: peripheral blood mononuclear cells (PBMCs); test: Mitochondrial membrane potential of PBMCs; type: in vivo, human; conditions: for Percentage of dysfunctional PMBCs, contrast vs placebo (95% CI) / Mitochondrial membrane potential (Delta psi), contrast vs placebo (95% CI): ANCOVA
Procedure, shortened: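 Live PBMCs were stained with JC-1 and read by flow cytometry, FL-2 for healthy and FL-1 for dysfunctional mitochondria. A fraction of cells was treated with CCCP as uncoupled positive control, and ΔΨm was calculated from FL2/FL1 ratios ×100. Blood was drawn 1 h before dosing on day 1 and 1.5 h after the final dose on day 7 (Part 1), and 1.5 h post-dose on day 27 (Part 2). Analysis was mixed-model ANCOVA with baseline as covariate.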

PBMCs = type: cell-based, human; conditions: Part 2; 25 mg s.c. once daily; after 27 days
[2] = test system: mitochondrial function in the visual cortex; test: 31P-MRS of the visual cortex before, during and after visual stimulation; type: in vivo, human; conditions: Part 2, 25 mg s.c. once daily 28 d
Procedure, shortened: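 At 3 T, a 6-cm 31P transmit/receive surface coil was placed over the visual cortex, positioned using a 10-mm water sphere on 1H images. Adiabatic pulse-acquire (TR 2 s, flip 90°) FIDs were collected for 4 min at rest (128 averages), 8 min during visual activation (256) and 8 min after (256). Time-domain fitting with prior knowledge gave PCr/ATP, Pi/PCr, Pi/ATP and pH. Scans ran on day −1 and 1.5 h post-dose on day 27; mixed-model ANCOVA used baseline as covariate.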

MPTP‐treated mice = conditions: cited from earlier work
[3] = Part 1, 25 mg s.c. once daily 7 d
[4] = Part 2, 25 mg s.c. once daily 28 d

SMILES: N=C(N)NCCC[C@@H](NC(=O)[C@@H](N)Cc1ccccc1)C(=O)N[C@@H](Cc1ccccc1)C(=O)N[C@@H](CCCCN)C(N)=O [SBT‐020, H‐Phe‐D‐Arg‐Phe‐Lys‐NH2] (H-F[dR]FK-NH2)
- Percentage of dysfunctional PMBCs, contrast vs placebo (95% CI) ([1]; Part 1, 15 mg s.c. once daily 7 d): −3.002 (−4.980, −1.025) P = .0051%
- Percentage of dysfunctional PMBCs, LS mean ([1]; Part 1, 15 mg s.c. once daily 7 d, n=6, day 7, 1.5 h post dose): 2.80%
- Mitochondrial membrane potential (Delta psi), contrast vs placebo (95% CI) [1, 3]: 1513.21 (114.067, 2912.36) P = .0356
- Percentage of dysfunctional PMBCs, contrast vs placebo (95% CI) [1, 3]: −2.052 (−3.894, −0.210) P = .0310%
- Percentage of dysfunctional PMBCs, LS mean ([1]; Part 1, 25 mg s.c. once daily 7 d, n=6, day 7, 1.5 h post dose): 3.75%
- Mean percentage of dysfunctional PBMCs after 7 days of treatment ([1]; Part 1, 5‐mg cohort, baseline mean 3.2): 3.4%
- Mean ∆Ψm after 7 days of treatment ([1]; Part 1, 5‐mg cohort, baseline mean 2956): 2948
- Mean percentage of dysfunctional PBMCs after 7 days of treatment ([1]; Part 1, 15‐mg cohort, baseline mean 4.3): 3.8%
- Mean ∆Ψm after 7 days of treatment ([1]; Part 1, 15‐mg cohort, baseline mean 3,316): 3,282
- Mean percentage of dysfunctional PBMCs after 7 days of treatment ([1]; Part 1, 25‐mg cohort, baseline mean 3.2): 3.4%
- Mean ∆Ψm after 7 days of treatment ([1]; Part 1, 25‐mg cohort, baseline mean 3715): 5279
- Mitochondrial membrane potential (Delta psi), contrast vs placebo (95% CI) [1, 4]: 1065.4 (−495.2, 2626.0) P = .17
- Percentage of dysfunctional PMBCs, contrast vs placebo (95% CI) [1, 4]: −0.75 (−3.93, 2.42) P = .62%
- Percentage of dysfunctional PMBCs, LS mean ([1]; Part 2, 25 mg s.c. once daily 28 d, n=11, day 27, 1.5 h post dose): 4.08%
- Mitochondrial membrane potential (Delta psi), LS mean ([1]; Part 2, 25 mg s.c. once daily 28 d, n=11, day 27, 1.5 h post dose, PBMCs): 4090.47
- Mean percentage of dysfunctional PBMCs after 28 days of treatment ([1]; Part 2, active group 25 mg, baseline mean 4.6): 4.2%
- Mean ∆Ψm after 28 days of treatment ([1]; Part 2, active group 25 mg, baseline mean 3770): 4124
- Effect on ∆Ψm values and half maximal inhibitory concentration values for carvedilol and verapamil (PBMCs): no effect
- Effect on brain mitochondrial function compared to placebo [2]: No overall statistically significant effect
- PCr/ATP after visual stimulation (central 31P‐MRS), contrast vs placebo (95% CI) ([2]; ANCOVA): −0.02 (−0.1, 0.05) P = .57
- Pi/ATP after visual stimulation (central 31P‐MRS), contrast vs placebo (95% CI) ([2]; ANCOVA): 0.0073 (−0.0270, 0.0415) P = .6613
- Pi/ATP before visual stimulation (central 31P‐MRS), contrast vs placebo (95% CI) ([2]; ANCOVA): −0.002 (−0.02, 0.02) P = .80
- Pi/ATP during visual stimulation (central 31P‐MRS), contrast vs placebo (95% CI) ([2]; ANCOVA): −0.004 (−0.02, 0.01) P = .57
- Pi/PCr after visual stimulation (central 31P‐MRS), contrast vs placebo (95% CI) ([2]; ANCOVA): 0.02 (−0.02, 0.06) P = .32
- Pi/PCr before visual stimulation (central 31P‐MRS), contrast vs placebo (95% CI) ([2]; ANCOVA): 0.0007 (−0.02, 0.02) P = .93
- Pi/PCr during visual stimulation (central 31P‐MRS), contrast vs placebo (95% CI) ([2]; ANCOVA): 0.004 (−0.03, 0.03) P = .81
- PCr/ATP after visual stimulation (central 31P‐MRS), LS mean ([2]; n=11, day 27): 0.9
- PCr/ATP before visual stimulation (central 31P‐MRS), LS mean ([2]; n=11, day 27): 0.8
- PCr/ATP during visual stimulation (central 31P‐MRS), LS mean ([2]; n=11, day 27): 0.8
- PCr/ATP during‐after visual stimulation (central 31P‐MRS), LS mean ([2]; n=11, day 27): −0.05
- PCr/ATP during‐before visual stimulation (central 31P‐MRS), LS mean ([2]; n=11, day 27): −0.03
- Pi/ATP after visual stimulation (central 31P‐MRS), LS mean ([2]; n=11, day 27): 0.2
- Pi/ATP before visual stimulation (central 31P‐MRS), LS mean ([2]; n=11, day 27): 0.2
- Pi/ATP during visual stimulation (central 31P‐MRS), LS mean ([2]; n=11, day 27): 0.2
- Pi/ATP during‐after visual stimulation (central 31P‐MRS), LS mean ([2]; n=11, day 27): −0.02
- Pi/ATP during‐before visual stimulation (central 31P‐MRS), LS mean ([2]; n=11, day 27): −0.01
- Pi/PCr after visual stimulation (central 31P‐MRS), LS mean ([2]; n=11, day 27): 0.2
- Pi/PCr before visual stimulation (central 31P‐MRS), LS mean ([2]; n=11, day 27): 0.2
- Pi/PCr during visual stimulation (central 31P‐MRS), LS mean ([2]; n=11, day 27): 0.2
- Pi/PCr during‐after visual stimulation (central 31P‐MRS), LS mean ([2]; n=11, day 27): −0.005
- Pi/PCr during‐before visual stimulation (central 31P‐MRS), LS mean ([2]; n=11, day 27): −0.006
- Attenuation of MPTP‐induced dopamine depletion (MPTP‐treated mice; MPTP‐treated mice, single dose of 4 mg/kg): 40%
- Neuroprotection in the striatum (MPTP‐treated mice; acute MPTP model, peripheral administration at 5 mg/kg, ref not given): sufficient to achieve neuroprotection
- Effect in MPTP‐induced mouse model of Parkinson's disease (MPTP‐treated mice; given systemically): effective in attenuating injury and improving neurotransmitter release
